Measurements: ChEMBL document CHEMBL3632612, “Discovery of WQ-3810: Design, synthesis, and evaluation of 7-(3-alkylaminoazetidin-1-yl)fluoro-quinolones as orally active antibacterial agents” (Eur J Med Chem, 2015)
Values after ≈ are worked out from the molar mass of the structure shown.

Columns and labels:
[1] = system: Klebsiella pneumoniae; experiment: Antibacterial activity against Klebsiella pneumoniae DT-S assessed as growth inhibition at 128 to 0.002 mg/L incubated for 18 hrs at 37 degC by agar dilution method; assay type: functional
Procedure, shortened: (§1)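 Agar dilution on Mueller Hinton agar per Japanese Society of Chemotherapy standard method; about 10⁴ cfu inoculated onto plates holding two-fold dilution series; incubation 37°C, 18 h; MIC read as growth endpoint.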

[2] = Oral drug absorption in Sprague-Dawley rat at 10 mg/kg, po after 24 hrs by HPLC; assay type: ADME, organism-based; details: in vivo
Procedure, shortened: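 Absorption rate computed as total urinary plus biliary excretion (% of dose, summed means) after oral dosing divided by total after iv dosing; excretion measured in fasted male Sprague-Dawley rats by HPLC over 24 h, bile glucuronides alkaline-hydrolysed.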

[3] = system: Enterobacter cloacae; experiment: Antibacterial activity against Enterobacter cloacae IFO13535 assessed as growth inhibition at 128 to 0.002 mg/L incubated for 18 hrs at 37 degC by agar dilution method; assay type: functional; details: IFO13535, 18 h; procedure, shortened: as §1
[4] = Drug excretion in Sprague-Dawley rat bile assessed as unmetabolized form at 5 mg/kg, iv after 24 hrs by HPLC; assay type: ADME, organism-based; details: read-out: Drug excretion
Procedure, shortened: (§2)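 Six-week male Sprague-Dawley rats, fasted overnight; oral dose suspended in 0.5% methylcellulose, iv dose dissolved in 0.04 N NaOH. Urine from intact rats in metabolic cages, bile from bile duct-cannulated rats, 0–24 h. Bile alkaline-hydrolysed (1 N NaOH, 37°C, 1 h) to convert glucuronides; HPLC with UV 290 nm and internal standard; % of dose; mean ± S.D., three rats.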

[5] = Drug excretion in Sprague-Dawley rat urine at 10 mg/kg, po after 24 hrs by HPLC; assay type: ADME, organism-based; details: read-out: Drug excretion; procedure, shortened: as §2
[6] = system: Escherichia coli; experiment: Antibacterial activity against Escherichia coli KC-14 assessed as growth inhibition at 128 to 0.002 mg/L incubated for 18 hrs at 37 degC by agar dilution method; assay type: functional; details: KC-14, 18 h; procedure, shortened: as §1
[7] = system: Pseudomonas aeruginosa; experiment: Antibacterial activity against Pseudomonas aeruginosa E-2 assessed as growth inhibition at 128 to 0.002 mg/L incubated for 18 hrs at 37 degC by agar dilution method; assay type: functional; details: E-2, 18 h; procedure, shortened: as §1
[8] = Drug excretion in Sprague-Dawley rat urine at 5 mg/kg, iv after 24 hrs by HPLC; assay type: ADME, organism-based; details: read-out: Drug excretion; procedure, shortened: as §2
[9] = Solubility of the compound in JP2 solution at pH 6.8 after 24 hrs at 25 degC by HPLC; assay type: physicochemical
Procedure, shortened: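 Excess solid shaken in JP2 (50 mM potassium dihydrogenphosphate, pH 6.8) at 25°C for 24 h to equilibrium, filtered 0.45 µm; filtrate concentration by reversed-phase UPLC, UV 290 nm; mean ± S.D., n=3.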

[10] = system: Escherichia coli; experiment: Antibacterial activity against Escherichia coli 177 assessed as growth inhibition at 128 to 0.002 mg/L incubated for 18 hrs at 37 degC by agar dilution method; assay type: functional; details: Escherichia coli, 177, 18 h; procedure, shortened: as §1
[11] = system: Acinetobacter calcoaceticus; experiment: Antibacterial activity against Acinetobacter calcoaceticus Ac-54 assessed as growth inhibition at 128 to 0.002 mg/L incubated for 18 hrs at 37 degC by agar dilution method; assay type: functional; details: Ac-54, 18 h; procedure, shortened: as §1
[12] = Drug excretion in Sprague-Dawley rat bile assessed as unmetabolized form at 10 mg/kg, po after 24 hrs by HPLC; assay type: ADME, organism-based; details: read-out: Drug excretion; procedure, shortened: as §2
[13] = system: Serratia marcescens; experiment: Antibacterial activity against Serratia marcescens T-55 assessed as growth inhibition at 128 to 0.002 mg/L incubated for 18 hrs at 37 degC by agar dilution method; assay type: functional; details: T-55, 18 h; procedure, shortened: as §1
[14] = system: Escherichia coli; experiment: Antibacterial activity against Escherichia coli NIHJ assessed as growth inhibition at 128 to 0.002 mg/L incubated for 18 hrs at 37 degC by agar dilution method; assay type: functional; procedure, shortened: as §1
[15] = system: Providencia rettgeri; experiment: Antibacterial activity against Providencia rettgeri W1008 assessed as growth inhibition at 128 to 0.002 mg/L incubated for 18 hrs at 37 degC by agar dilution method; assay type: functional; details: W1008, 18 h; procedure, shortened: as §1
[16] = system: Pseudomonas aeruginosa; experiment: Antibacterial activity against Pseudomonas aeruginosa 15846 assessed as growth inhibition at 128 to 0.002 mg/L incubated for 18 hrs at 37 degC by agar dilution method; assay type: functional; details: Pseudomonas aeruginosa, 15846, 18 h; procedure, shortened: as §1
[17] = system: Morganella morganii; experiment: Antibacterial activity against Morganella morganii W1026 assessed as growth inhibition at 128 to 0.002 mg/L incubated for 18 hrs at 37 degC by agar dilution method; assay type: functional; details: W1026, 18 h; procedure, shortened: as §1
[18] = system: Serratia marcescens; experiment: Antibacterial activity against Serratia marcescens IFO3736 assessed as growth inhibition at 128 to 0.002 mg/L incubated for 18 hrs at 37 degC by agar dilution method; assay type: functional; details: IFO3736, 18 h; procedure, shortened: as §1
[19] = target: DNA gyrase (Escherichia coli, UniProt P0AES4+P0AES6); experiment: Inhibition of Escherichia coli DNA gyrase preincubated for 5 mins at 37 degC before addition of relaxed pBR322 as substrate by supercoiling assay; assay type: protein-complex assay
[20] = Drug excretion in Sprague-Dawley rat at 10 mg/kg, po after 24 hrs by HPLC; assay type: ADME, organism-based; details: in vivo, read-out: Drug excretion; procedure, shortened: as §2
[21] = system: Klebsiella pneumoniae; experiment: Antibacterial activity against Klebsiella pneumoniae KC-1 assessed as growth inhibition at 128 to 0.002 mg/L incubated for 18 hrs at 37 degC by agar dilution method; assay type: functional; details: KC-1, 18 h; procedure, shortened: as §1
[22] = Passive permeability of the compound after 5 hrs at 25 degC by PAMPA assay; assay type: physicochemical; details: read-out: Peff
Procedure, shortened: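 PAMPA: 10 µM compound in PBS with 5% MeOH in donor, PBS acceptor; 25°C, 5 h; both sides quantified by HPLC; Peff derived from donor/acceptor concentrations, volumes, 0.3 cm² filter area and 18,000 s; mean ± S.D., n=3.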

[23] = system: Proteus mirabilis; experiment: Antibacterial activity against Proteus mirabilis IFO3849 assessed as growth inhibition at 128 to 0.002 mg/L incubated for 18 hrs at 37 degC by agar dilution method; assay type: functional; details: IFO3849, 18 h; procedure, shortened: as §1
[24] = system: Proteus vulgaris; experiment: Antibacterial activity against Proteus vulgaris IFO3167 assessed as growth inhibition at 128 to 0.002 mg/L incubated for 18 hrs at 37 degC by agar dilution method; assay type: functional; details: IFO3167, 18 h; procedure, shortened: as §1
[25] = system: Pseudomonas aeruginosa; experiment: Antibacterial activity against Pseudomonas aeruginosa IFO3445 assessed as growth inhibition at 128 to 0.002 mg/L incubated for 18 hrs at 37 degC by agar dilution method; assay type: functional; details: IFO3445, 18 h; procedure, shortened: as §1
[26] = system: Citrobacter freundii; experiment: Antibacterial activity against Citrobacter freundii IFO1268 assessed as growth inhibition at 128 to 0.002 mg/L incubated for 18 hrs at 37 degC by agar dilution method; assay type: functional; details: IFO1268, 18 h; procedure, shortened: as §1
[27] = Drug excretion in Sprague-Dawley rat assessed as unmetabolized form at 5 mg/kg, iv after 24 hrs by HPLC; assay type: ADME, organism-based; details: in vivo, read-out: Drug excretion; procedure, shortened: as §2
[28] = system: Salmonella typhimurium; experiment: Antibacterial activity against Salmonella typhimurium IFO13245 assessed as growth inhibition at 128 to 0.002 mg/L incubated for 18 hrs at 37 degC by agar dilution method; assay type: functional, Salmonella enterica subsp. enterica serovar Typhimurium; details: Salmonella enterica, IFO13245, 18 h; procedure, shortened: as §1

SMILES | MIC [1] | Fa at 24 h [2] | MIC [3] | MIC [6] | MIC [7] | MIC [10] | MIC [11] | MIC [13] | MIC [14] | MIC [15] | MIC [16] | MIC [17] | MIC [18] | IC50 [19] | MIC [21] | MIC [23] | MIC [24] | MIC [25] | MIC [26] | MIC [28] | also measured
CCNC1CN(c2c(F)cc3c(=O)c(C(=O)O)cn(-c4nc(N)c(F)cc4F)c3c2C)C1 | 0.12 µg/mL (≈ 0.268 µM) | 76% | 0.12 µg/mL (≈ 0.268 µM) | 0.006 µg/mL (≈ 0.0134 µM) | 0.12 µg/mL (≈ 0.268 µM) | 0.006 µg/mL (≈ 0.0134 µM) | 0.12 µg/mL (≈ 0.268 µM) | 0.12 µg/mL (≈ 0.268 µM) | 0.006 µg/mL (≈ 0.0134 µM) | 0.12 µg/mL (≈ 0.268 µM) | 0.12 µg/mL (≈ 0.268 µM) | 0.12 µg/mL (≈ 0.268 µM) | 0.12 µg/mL (≈ 0.268 µM) | 0.174 µM | 0.12 µg/mL (≈ 0.268 µM) | 0.12 µg/mL (≈ 0.268 µM) | 0.12 µg/mL (≈ 0.268 µM) | 0.12 µg/mL (≈ 0.268 µM) | 0.12 µg/mL (≈ 0.268 µM) | 0.12 µg/mL (≈ 0.268 µM) | dose excreted at 24 h [4]: 51%; dose excreted at 24 h [5]: 20%; dose excreted at 24 h [8]: 41%; solubility at 24 h [9]: 45 µg/mL (≈ 101 µM); dose excreted at 24 h [12]: 49%; dose excreted at 24 h [20]: 69%; Papp at 5 h [22]: 0.29 ×10⁻⁶ cm/s; dose excreted at 24 h [27]: 91%
Cc1c(N2CC(NC(C)C)C2)c(F)cc2c(=O)c(C(=O)O)cn(-c3nc(N)c(F)cc3F)c12 | 0.17 µg/mL (≈ 0.368 µM) | > 90% | 0.17 µg/mL (≈ 0.368 µM) | 0.01 µg/mL (≈ 0.0217 µM) | 0.17 µg/mL (≈ 0.368 µM) | 0.01 µg/mL (≈ 0.0217 µM) | 0.17 µg/mL (≈ 0.368 µM) | 0.17 µg/mL (≈ 0.368 µM) | 0.01 µg/mL (≈ 0.0217 µM) | 0.17 µg/mL (≈ 0.368 µM) | 0.17 µg/mL (≈ 0.368 µM) | 0.17 µg/mL (≈ 0.368 µM) | 0.17 µg/mL (≈ 0.368 µM) | 0.433 µM | 0.17 µg/mL (≈ 0.368 µM) | 0.17 µg/mL (≈ 0.368 µM) | 0.17 µg/mL (≈ 0.368 µM) | 0.17 µg/mL (≈ 0.368 µM) | 0.17 µg/mL (≈ 0.368 µM) | 0.17 µg/mL (≈ 0.368 µM) | dose excreted at 24 h [5]: 24%; solubility at 24 h [9]: 41 µg/mL (≈ 88.9 µM); dose excreted at 24 h [12]: 68%; dose excreted at 24 h [20]: 92%; Papp at 5 h [22]: 1.2 ×10⁻⁶ cm/s
Cc1c(N2CC(NC(C)(C)C)C2)c(F)cc2c(=O)c(C(=O)O)cn(-c3nc(N)c(F)cc3F)c12 | 0.57 µg/mL (≈ 1.2 µM) |  | 0.57 µg/mL (≈ 1.2 µM) | 0.038 µg/mL (≈ 0.0799 µM) | 0.57 µg/mL (≈ 1.2 µM) | 0.038 µg/mL (≈ 0.0799 µM) | 0.57 µg/mL (≈ 1.2 µM) | 0.57 µg/mL (≈ 1.2 µM) | 0.038 µg/mL (≈ 0.0799 µM) | 0.57 µg/mL (≈ 1.2 µM) | 0.57 µg/mL (≈ 1.2 µM) | 0.57 µg/mL (≈ 1.2 µM) | 0.57 µg/mL (≈ 1.2 µM) | 0.694 µM | 0.57 µg/mL (≈ 1.2 µM) | 0.57 µg/mL (≈ 1.2 µM) | 0.57 µg/mL (≈ 1.2 µM) | 0.57 µg/mL (≈ 1.2 µM) | 0.57 µg/mL (≈ 1.2 µM) | 0.57 µg/mL (≈ 1.2 µM) | 
